Compound activity (PubChem)
TRPC4 PAM – TRPC4 (mouse) allosteric potentiation; Q9QUQ5; HEK293 TRPC4beta/mu-opioid, DAMGO EC20, Fluo-4 Ca2+ flux; hits give high values; B-score at 10 µM; 0.42% of 310,000 active; AID 2227;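 active means B-score of calcium response area above 5 SD of library B-scores, with initial fluorescence ratio within 5 SD of library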
TRPC4 agonist – activators of mouse TRPC4 channel. Q9QUQ5. HEK293 TRPC4beta/mu-opioid, Fluo4 calcium fluorescence; hits give high values. B-score at 10 µM. 0.49% of 310,000 active. AID 2237;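 active means B-score above 5 SD of library B-scores, and initial fluorescence ratio not above library mean plus 5 SD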;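 further: positive B-score marks a calcium rise read as TRPC4 activation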
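system = HEK293 cells stably co-expressing mouse TRPC4beta and mu-opioid receptor | schedule = Fluo4 dye loading 45 min at room temperature, 110 s recording | measure = B-scored integrated calcium fluorescence ratio | signal = Fluo4 calcium-sensitive dye fluorescence, kinetic, 1 Hz baseline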
TRPC6 inh – blocks the mouse TRPC6 cation channel. B-score at 10 µM. HEK293-TRPC6, membrane potential dye, ACh-evoked depolarization; hits give low values. AID 2553. Q61143. 1.1% of 310,000 active;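 active means B-score under library mean minus 3 SD, initial fluorescence not abnormally high, positive integrated signal ratio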;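 further: B-score derived from integrated fluorescence ratio over the kinetic read; more negative B-score means stronger inhibition of depolarization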
DNA FID counter – fluorescent intercalator displacement, NS3 helicase counter-screen; DNA fluorescent intercalator displacement, fluorescence; inhibition, % at 7.9 µM; 0.17% of 290,000 active; AID 1845; in the data active means inhibition above about 37%;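 further: higher means more ethidium bromide displaced from hairpin DNA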
TRPC6 activator – mouse TRPC6 channel activation; Q61143; HEK293-TRPC6 membrane potential dye fluorescence; hits give high values; B-score at 10 µM; 0.13% of 310,000 active;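 active means B-score of the integrated fluorescence ratio above library mean plus 3 SD, and starting fluorescence ratio within library mean plus 5 SD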;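 further: higher score means more depolarization so channel activation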
TRPC4 block – blocks the mouse TRPC4 cation channel. HEK293 TRPC4beta/mu-opioid, DAMGO-evoked Fluo4 calcium flux; hits give low values. B-score at 10 µM. AID 2247. 0.39% of 300,000 active;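 active means B-score over 3 SD under the library average, no early fluorescence shift, positive overall ratio signal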
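Assay system: TRPC4beta/mu-opioid receptor HEK293 cell line; compound dosing: single concentration per test compound; detection: Fluo4 Ca2+ flux fluorescence; evaluation: per-well B score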
TRPC4 spec 2 – second selectivity test of TRPC6 inhibitors: effect on mouse TRPC4 | shares compounds with TRPC6 inh | HEK293 TRPC4/MOR, membrane potential dye fluorescence; channel activated by saturating DAMGO dose | inhibition, % at 10 µM | 42% of 920 active | AID 2776;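 active means compounds whose fluorescence signal differed from control wells by over 3 SD, either direction, in both duplicate plates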
TRPC4 spec – tests whether TRPC6 inhibitors also affect mouse TRPC4; shares compounds with TRPC6 inh; HEK293 TRPC4/mu-opioid, membrane potential fluorescence; AID 2777; 61% of 920 active; activity change, negative = inhibition, % at 10 µM;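 active means rise or fall in signal beyond 3 SD of buffer-only wells in both replicate plates, either sign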;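 further: integrated kinetic ratio of fluorescence range over baseline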
HEK293 MPD ctr 2-1 – parental HEK293 nonspecific activity of TRPC6 inhibitors, second screen | 31% of 920 active | parental HEK293 membrane potential dye fluorescence; maximal acetylcholine challenge after compound addition | signal change vs control, % at 10 µM | shares compounds with TRPC6 inh;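 active means membrane potential signal moving either way by over 3 SD of the maximum-effect control, in both duplicate plates, meaning non-specific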
HEK293 MPD ctr-1 – checks TRPC6 inhibitor effects in parental HEK293 cells | membrane potential signal change, % at 10 µM | shares compounds with TRPC6 inh | 60% of 920 active | AID 2780 | parental HEK293 membrane potential dye fluorescence;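 active means membrane potential signal shifting up or down by more than 3 SD of buffer-only wells, on both duplicate plates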
HEK293 MPD ctr-2 – parental HEK293 nonspecific activity of TRPC6 modulators; shares compounds with TRPC6 inh; membrane potential dye fluorescence; membrane potential signal change, % at 10 µM; 51% of 2,400 active; AID 488924;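 active means membrane potential signal moves up or down beyond 5 SD from buffer-only wells, on both duplicate plates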
HEK293 MPD ctr 2-2 – second check of TRPC6 modulator effects in parental HEK293 cells; shares compounds with TRPC6 inh; membrane potential dye fluorescence; after compound, maximal acetylcholine stimulation; inhibition, % at 10 µM; 14% of 2,400 active;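 active means membrane potential signal drops by more than 5 SD from the mean control signal, in both duplicate plates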
TRPC4/MOR mod – tests whether TRPC6 modulators also affect mouse TRPC4; 69% of 2,400 active; HEK293 TRPC4/mu-opioid, membrane potential fluorescence; shares compounds with TRPC6 inh; AID 488927; percent change from control (negative = decrease, positive = increase), % at 10 µM;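 active means membrane potential signal moved up or down beyond 5 SD of buffer control wells, in both duplicate plates, actives on both sides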
TRPC4 ctr inh 2 – second check of whether TRPC6 modulators also affect mouse TRPC4 | 55% of 2,400 active | inhibition, % at 10 µM | AID 488928 | shares compounds with TRPC6 inh | HEK293 TRPC4/mu-opioid, membrane potential dye fluorescence; stimulated with maximal-effect DAMGO;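 active means drop in membrane potential signal beyond 5 SD of the control wells in both duplicate plates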;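 further: TRPC4 counter screen for TRPC6 hits run under conditions tuned for TRPC6 not TRPC4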
TRPC6 inh conf – confirmation of mouse TRPC6 inhibitors; shares compounds with TRPC6 inh; HEK293-TRPC6, membrane potential dye, ACh-evoked depolarization; inhibition, % at 10 µM; 43% of 3,300 active; AID 488960;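 active means fluorescence ratio falls more than 5 SD below the full-stimulation control mean, in both duplicate runs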;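 further: integrated fluorescence ratio of peak minus minimum over baseline after agonist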
TRPC6 act confirm – mouse TRPC6 activator confirmation; shares compounds with TRPC6 inh; HEK293-TRPC6 membrane potential dye fluorescence, FDSS; activation, % at 10 µM; 11% of 2,800 active; AID 488961;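 active means ratio signal rise beyond 5 SD above unstimulated control wells' mean, seen in both duplicate runs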
Large screens that a line does not name were inactive (follow-up assays come after a bar, where shown). Shown are actives, neighbours in structure and some others; about 2.3% of the full set was active somewhere.

CCn1c(CCNC(=O)c2ccco2)nc2ccccc21	none
COc1cc(-c2nc(CN3CCN(C(=O)c4ccco4)CC3)c(C)o2)ccc1F	TRPC6 inh -6.3, TRPC6 activator 12 | HEK293 MPD ctr-2 inactive | HEK293 MPD ctr 2-2 inactive | TRPC4/MOR mod 12% | TRPC4 ctr inh 2 inactive | TRPC6 inh conf 62% | TRPC6 act confirm 139%
Cc1ccc(S(=O)(=O)N2CCN(C(=O)COC(=O)c3ccc(O)cc3)CC2)c(C)c1	none (no result: DNA FID counter)
COc1cc(/C=C2/C(=O)N(c3ccc(Br)cc3)N=C2C)cc(OC)c1OC	TRPC6 inh -5.44 | HEK293 MPD ctr-2 inactive | HEK293 MPD ctr 2-2 inactive | TRPC4/MOR mod inactive | TRPC4 ctr inh 2 inactive | TRPC6 inh conf inactive | TRPC6 act confirm inactive
O=C(O)C1C2CCC(O2)C1C(=O)Nc1ccc(Br)cc1F (configuration not stated)	none
CN(C)CCCNC1CS(=O)(=O)CC1O (configuration not stated)	TRPC6 inh -7.2 | TRPC4 spec 2 inactive | TRPC4 spec inactive | HEK293 MPD ctr 2-1 inactive | HEK293 MPD ctr-1 inactive | TRPC6 inh conf inactive | TRPC6 act confirm inactive
CCc1cccc(C)c1Nc1nc2ccccc2n2cnnc12	none
COc1ccccc1CNC(=O)C1CCN(Cc2nc(-c3cccc(Cl)c3)oc2C)CC1	TRPC6 inh -9.5 | HEK293 MPD ctr-2 115% | HEK293 MPD ctr 2-2 inactive | TRPC4/MOR mod 15% | TRPC4 ctr inh 2 97% | TRPC6 inh conf inactive
CN(C)CCN(Cc1ccco1)C(=O)c1cc2c(Cl)nc3ccccc3c2s1	TRPC6 inh -5.17 | HEK293 MPD ctr-2 inactive | HEK293 MPD ctr 2-2 inactive | TRPC4/MOR mod inactive | TRPC4 ctr inh 2 inactive | TRPC6 inh conf inactive | TRPC6 act confirm inactive
Cc1cc(Cl)cc(C)c1OCCn1ccnc1	none
